Yeast life ext: compounds extending yeast replicative lifespan, primary screen, S. cerevisiae, OD615 | S. cerevisiae growth with nicotinamide; deaD strain in restrictive glucose medium | inhibition of the nicotinamide effect, % at 10 µM | actives 0.68% (n = 130,000) | AID 775, 2007;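 active = inhibition above a set limit, placed 3 SD over the median of all compounds, cut at about 26% in these data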;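 note: 0% = nicotinamide-treated wells and 100% = cells grown without nicotinamide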
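System: Modified budding yeast, DeaD strain | Buffer or medium: Restrictive glucose medium | Also added: 1.5 mM nicotinamide | Doses: 10 µM single point, 0.25% DMSO | Schedule: 48 h compound exposure at 30 °C, humidified | Detection: Absorbance at 615 nm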
RAM inhibit: inhibitors of the yeast RAM network, primary screen, dse1pr::URA3 reporter, 5-FOA selection | S. cerevisiae dse1pr::URA3 reporter, 5-FOA growth OD615, 2 d; analog-sensitive cbk1-as2 kinase mutant strain | inhibition, % at 50 µM | actives 1.8% (n = 190,000);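 active = inhibition above a set limit, 3 SD over mean compound inhibition, cut at about 8.4% in these data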;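 note: 0% = DMSO-only wells with no growth and 100% = 10 µM 1-NA-PP1 full growth; inhibition rescues growth on 5-FOA so higher OD means more RAM inhibition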
Cl transport mod: KCC2 cotransporter modulators, thallium flux, primary screen, cell-based, HEK293 KCC2, FluoZin-2 fluorescence, MLSMR; KCC2 cells, thallium flux FluoZin-2 fluorescence; Solute carrier family 12 member 5 (Homo sapiens), Q9H2X9; B-score of Tl+ flux slope (higher = more flux/activation; lower = inhibition) at 10 µM; AID 1456, 2008; actives 2.2% (n = 190,000);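 active = thallium flux slope and its plate-corrected score both differing from the plate sample mean at a set confidence after two filtering rounds, in either direction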;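 note: slope of fluorescence scaled to starting intensity during 10 to 20 s after thallium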
Yeast growth inh: growth inhibitors of yeast BB579 in restrictive medium, primary screen, yeast lifespan-shortening project, S. cerevisiae. OD615, 48 h. inhibition, % at 10 µM. actives 0.51% (n = 140,000);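 active = inhibition above a set limit, 3 SD over the mean compound inhibition, cut at about 44% in these data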
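Detection: OD615 turbidity measurement; Material: Saccharomyces cerevisiae DeaD strain BB579, replicative lifespan model yeast; Timing: 48 h exposure, 30 °C; Doses: single 10 µM dose; Medium: CSMM-D restrictive synthetic medium containing dextrose (glucose); Controls: amphotericin B at 10 µg/mL as positive control.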
WT yeast gro inh: growth inhibition of WT strain, primary screen, mitochondrial fusion inhibitor project, WT and mutant strains, chemical genetic; mitochondrial fusion phenotypic screen; inhibition, % at 10 µM; actives 2.1% (n = 190,000); AID 1362, 2008; in the data active = inhibition above about 58%; tested in S. cerevisiae
KCC2 secondary: KCC2 modulators in sodium-free buffer, confirmation, cell-based, HEK293 KCC2, thallium flux, secondary assay. AID 1713, 2009. normalised thallium flux (F/F0 slope) at 10 µM. actives 15% (n = 3,700). FluoZin2 fluorescence; hits give high values. shares compounds with Cl transport mod;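 active = thallium flux slope above the same plate's solvent-only control mean plus 3 SD; inconclusive = the two replicate wells disagree; inactive = no significant difference from solvent-only control wells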
KCC2 bumet counter: thallium flux persisting under bumetanide in KCC2 cells, confirmation, counter-screen for KCC2 modulator project, cell-based, HEK293 KCC2, FluoZin2, secondary assay 3; AID 1714, 2009; HEK293-KCC2 + bumetanide/ouabain; hits give high values; shares compounds with Cl transport mod; normalized thallium flux at 10 µM; actives 49% (n = 3,700);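 active = thallium entry rate above the same plate's blocked-transporter control wells by more than 3 SD; inconclusive = the two repeat wells disagree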;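 note: raw slope of fluorescence over initial fluorescence between 10 and 20 s after thallium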
KCC2 secondary2: KCC2 modulators without ouabain present, confirmation, cell-based, HEK293 KCC2, thallium flux, FluoZin2, secondary assay 2; shares compounds with Cl transport mod; thallium flux FluoZin2 fluorescence; actives lie on both sides; F/F0 rise rate, 10–20 s post-thallium; normalized thallium flux at 10 µM; actives 23% (n = 3,700);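 active = thallium flux slope more than 3 SD above or below the plate's solvent-only control mean, mostly below; inconclusive = the two repeat wells disagreed; inactive = no significant shift from solvent-only controls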;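 note: raw slope with 0.1% DMSO as baseline and bumetanide as block control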
HEK293 Tl flux: thallium flux modulation in parental HEK cells, confirmation, counter-screen for KCC2 modulator project, cell-based, counterscreen 1; thallium flux rate (normalised fluorescence) at 10 µM; shares compounds with Cl transport mod; HEK293 parental cells, thallium flux FluoZin2, ouabain; baseline-ratio fluorescence slope, 10–20 s after thallium; AID 1716, 2009; actives 46% (n = 3,700);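 active = thallium flux rate significantly above the same plate's solvent-only control wells, beyond their mean plus 3 SD; inconclusive = the two replicate wells gave conflicting results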
KCC2 ouabain: KCC2 inhibitors and activators, ouabain retest, confirmation, HEK-KCC2 cells; shares compounds with Cl transport mod; actives 48% (n = 3,700); raw Tl+ flux slope (below DMSO = inhibition, above = activation) at 10 µM; AID 1717, 2009; HEK293-KCC2, thallium flux FluoZin2 fluorescence; bidirectional: low = inhibitor, high = activator;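 active = thallium flux slope beyond 3 SD from same-plate DMSO control mean in most replicates, usually higher, sometimes lower; inconclusive = repeat tests gave conflicting results; inactive = no significant difference from controls in most replicates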;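 note: slope of initial-normalized fluorescence between seconds 10 and 20 after thallium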
HEK counter2: native HEK Tl+ uptake effects, second counter-screen – HEK cells, counterscreen 2, counter-screen for KCC2 modulator project, confirmation; shares compounds with Cl transport mod; HEK293 parental, thallium flux FluoZin-2 fluorescence slope; thallium flux slope at 10 µM; actives 33% (n = 3,700);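 active = thallium flux slope above the same plate's solvent-control mean plus 3 SD in both duplicate wells; inconclusive = duplicate wells that disagreed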;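 note: run without ouabain in cells lacking the KCC2 cotransporter; slope of fluorescence scaled to its starting value between 10 and 20 s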
* marks the source's active call; other numbers are inactive results. Compounds with a hit are over-represented: about 5.5% of the library has one in this group of screens.

Screening NC(=S)c1cc2cc(Cl)ccc2oc1=O returned Cl transport mod 0.46.
Screening COc1ccc(-c2nnc3n(CCc4ccccc4)c(=O)c4ccccc4n23)cc1OC returned Yeast life ext -4, RAM inhibit 2, Cl transport mod 4.4*, Yeast growth inh -26, WT yeast gro inh 11, KCC2 secondary 0.0088, KCC2 bumet counter 0.017*, KCC2 secondary2 0.028, HEK293 Tl flux 0.0097*, KCC2 ouabain inconclusive and HEK counter2 inconclusive.
`CN(C)C(=O)CSc1nc(SCC(=O)N(C)C)n(-c2ccccc2)n1` gave Yeast life ext -20, RAM inhibit 0, Yeast growth inh -36 and WT yeast gro inh 17.
Cc1cccc(N(C)S(=O)(=O)c2ccc3[nH]c(=O)c(=O)[nH]c3c2)c1 was read as Yeast life ext -18, RAM inhibit 1, Cl transport mod 1.2, Yeast growth inh 9 and WT yeast gro inh -13.
`COc1cccc(/C=N/NC(=O)CSc2cccc3cccnc23)c1` gave Cl transport mod 28*, KCC2 secondary 0.011, KCC2 bumet counter 0.03*, KCC2 secondary2 0.035, HEK293 Tl flux inconclusive, KCC2 ouabain 0.03* and HEK counter2 0.012.
Screening O=C(N/N=C/c1cc(Br)c(Br)s1)c1ccncc1 returned RAM inhibit 3, Cl transport mod 6.5*, WT yeast gro inh -7, KCC2 secondary 0.0092, KCC2 bumet counter 0.014*, KCC2 secondary2 0.036, HEK293 Tl flux 0.0097*, KCC2 ouabain inconclusive and HEK counter2 0.011.
`O=C(COc1ccccc1)Nc1ccc(-c2nnc(-c3ccco3)o2)cc1` gave Yeast life ext -15, RAM inhibit 4, Cl transport mod -1.1, Yeast growth inh -30 and WT yeast gro inh -1.
Screening COc1ccc(C(C)=O)cc1CSc1nnc(Nc2ccccc2C)s1 returned Yeast life ext 1, RAM inhibit 4, Cl transport mod -1.2, Yeast growth inh 9 and WT yeast gro inh 12.
`CCOC(=O)c1sc2nc[nH]c(=O)c2c1C` gave Yeast life ext -11, RAM inhibit 0, Cl transport mod 5.8*, Yeast growth inh -16, WT yeast gro inh 17, KCC2 secondary 0.0084, KCC2 bumet counter 0.0064, KCC2 secondary2 0.03, HEK293 Tl flux 0.0076, KCC2 ouabain 0.023 and HEK counter2 inconclusive.
